Results taken from ChEMBL document CHEMBL5678802, “Small-molecule p21-activated kinase inhibitor PF-3758309 is a potent inhibitor of oncogenic signaling and tumor growth” (Proc Natl Acad Sci U S A, 2010).
The source made the active and inactive calls. The calls are words filed in the database; no cut-off is given here.

Experiments:
[1] = system: NCI-H441; test: Antiproliferative activity against human NCI-H441 cells assessed as inhibition of cell proliferation incubated for 3 days by CellTiter-Glo Luminescent Cell Viability Assay; type: functional, cell-based; conditions: NCI-H441, 72 h
Procedure, shortened: (§1)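 Cells of each line were plated in 384-well plates on day 1 and exposed to compound from day 2 for 3 days. On day 5 all medium was aspirated. Viable cell number was read by CellTiter-Glo luminescence, which quantifies cellular ATP.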

[2] = system: NCI-H1395; test: Inhibition of anchorage independent cell growth in human NCI-H1395 cells incubated for 6 days by Alamar blue reagent based fluorescence plate reader analysis; type: functional; conditions: NCI-H1395, 144 h
[3] = system: HCC70; test: Antiproliferative activity against human HCC70 cells assessed as inhibition of cell proliferation incubated for 3 days by CellTiter-Glo Luminescent Cell Viability Assay; type: functional, cell-based; conditions: HCC70, 72 h
Procedure, shortened: (§2)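 Cancer cell lines seeded in 384-well plates on day 1; compound added on day 2 and left for 3 days. On day 5 all medium was aspirated, and viable cells were quantified by CellTiter-Glo luminescence, which measures cellular ATP. Dose-dependent effects on proliferation were determined.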

[4] = Drug concentration in nude mouse plasma xenografted with human HCT-116 cells at 0.36 mg/kg administered via pump for 9 days by LC-MS/MS analysis; type: ADME, organism-based; conditions: time 9 day
[5] = system: NCI-H1703; test: Antiproliferative activity against human NCI-H1703 cells assessed as inhibition of cell proliferation incubated for 3 days by CellTiter-Glo Luminescent Cell Viability Assay; type: functional, cell-based; conditions: NCI-H1703, 72 h; procedure, shortened: as §1
[6] = target: T1, Tyrosine-protein kinase Fgr (Homo sapiens, UniProt P09769); test: Inhibition of human FGR assessed as inhibition constant in presence of ATP
[7] = system: NCI-H1573; test: Antiproliferative activity against human NCI-H1573 cells assessed as inhibition of cell proliferation incubated for 3 days by CellTiter-Glo Luminescent Cell Viability Assay; type: functional, cell-based; conditions: NCI-H1573, 72 h; procedure, shortened: as §2
[8] = system: HCT-116; test: Antitumor activity against human HCT-116 cells xenografted in nude mouse assessed as tumor growth inhibition at 1.1 mg/kg administered via pump for 9 days relative to control; type: functional; conditions: HCT-116, 216 h, time 9 day, read-out: TGI
[9] = system: HCT-116; test: Antitumor activity against human HCT-116 cells xenografted in nude mouse assessed as tumor growth inhibition at 7.5 mg/kg, po administered twice daily for 9 to 18 days relative to control; type: functional; conditions: time 9-18 day, read-out: TGI
[10] = system: T84; test: Antiproliferative activity against human T84 cells assessed as inhibition of cell proliferation incubated for 3 days by CellTiter-Glo Luminescent Cell Viability Assay; type: functional, cell-based; conditions: T84, 72 h; procedure, shortened: as §1
[11] = target: T1, Tyrosine-protein kinase Fgr; test: Inhibition of human FGR in presence of ATP
[12] = system: PANC-03-27; test: Antiproliferative activity against human PANC-03-27 cells assessed as inhibition of cell proliferation incubated for 3 days by CellTiter-Glo Luminescent Cell Viability Assay; type: functional, cell-based; conditions: PANC-03-27, 72 h; procedure, shortened: as §1
[13] = system: HCT-116; test: Induction of cell cycle arrest in human HCT-116 cells assessed as accumulation of cells at sub G1 phase at 100 nM measured after 48 hrs by fluorescence activated cell sorter analysis (reference value: 1.84%); type: functional
[14] = system: HCC827; test: Antiproliferative activity against human HCC827 cells assessed as inhibition of cell proliferation incubated for 3 days by CellTiter-Glo Luminescent Cell Viability Assay; type: functional, cell-based; conditions: HCC827, 72 h; procedure, shortened: as §2
[15] = system: HCT-116; test: Antitumor activity against human HCT-116 cells xenografted in nude mouse assessed as inhibition of [3H]FLT uptake at 25 mg/kg, po administered once a day for 6 day and measured after 2 hrs post [3H]FLT administration by scintillation counter analysis relative to control; type: functional; conditions: HCT-116, 144 h
Procedure, shortened: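 HCT116 xenograft mice (tumors 300–350 mm3, n = 5 per group) received oral vehicle or compound, with harvests on days 2, 3 and 6. Isoflurane-anesthetized mice were given [3H]FLT (15 nCi/g, i.p.) 2 h before killing. Tumor and liver were weighed, solubilized and scintillation-counted. SUV = C/(ID/W), and uptake is reported as the tumor-to-liver SUV ratio.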

[16] = target: Protein kinase C beta type (Homo sapiens, UniProt P05771); test: Inhibition of human PKCbeta1 in presence of ATP relative to control; conditions: concentration not given here
[17] = system: Panc 04.03; test: Antiproliferative activity against human Panc 04.03 cells assessed as inhibition of cell proliferation incubated for 3 days by CellTiter-Glo Luminescent Cell Viability Assay; type: functional, cell-based; conditions: Panc 04.03, 72 h; procedure, shortened: as §1
[18] = target: Serine/threonine-protein kinase PAK 6 (Homo sapiens, UniProt Q9NQU5); test: Inhibition of PAK6 (unknown origin) using EVPRRKSLVGTPYWM peptide as substrate assessed as inhibition constant in presence of ATP by biochemical assay
Procedure, shortened: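 PAK6 kinase domain activity coupled to NADH oxidation via pyruvate kinase/lactate dehydrogenase (2 mM phosphoenolpyruvate, 0.33 mM NADH, 15 units/mL each PK and LDH) in 50 mM Hepes pH 7.5, 1 mM DTT, 5 mM MgCl2, 0.5 mM peptide 7, 0.072 mM ATP. Initial rates by linear least-squares regression; Ki from competitive or tight-binding inhibition fits.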

[19] = system: NCI-H1581; test: Antiproliferative activity against human NCI-H1581 cells assessed as inhibition of cell proliferation incubated for 3 days by CellTiter-Glo Luminescent Cell Viability Assay; type: functional, cell-based; conditions: NCI-H1581, 72 h; procedure, shortened: as §2
[20] = system: HCC1419; test: Antiproliferative activity against human HCC1419 cells assessed as inhibition of cell proliferation incubated for 3 days by CellTiter-Glo Luminescent Cell Viability Assay; type: functional, cell-based; conditions: HCC1419, 72 h; procedure, shortened: as §2
[21] = target: cGMP-dependent protein kinase 1 (Homo sapiens) (UniProt Q13976); test: Inhibition of human PRKG1 in presence of ATP relative to control; conditions: concentration not given here
[22] = system: A549; test: cells; conditions: Homo sapiens, A549, 144 h
[23] = system: HCT-116; test: Antitumor activity against human HCT-116 cells xenografted in nude mouse assessed as reduction in GSK3beta phosphorylation at S21 residue at 15 to 150 mg/kg/day administered via pump for 18 hrs by Reverse-Phase protein array analysis; type: functional, organism-based; conditions: dose 15-150 mg/kg/day
[24] = target: AMP-activated protein kinase (AMPK) alpha-1/beta-1/gamma-1 (Homo sapiens, UniProt P54619+Q13131+Q9Y478); test: Inhibition of human AMPK alpha1/beta1/gamma1 in presence of ATP; type: protein-complex assay
[25] = system: NCI-H1755; test: Antiproliferative activity against human NCI-H1755 cells assessed as inhibition of cell proliferation incubated for 3 days by CellTiter-Glo Luminescent Cell Viability Assay; type: functional, cell-based; conditions: NCI-H1755, 72 h; procedure, shortened: as §1
[26] = system: NCI-H1838; test: Inhibition of anchorage independent cell growth in human NCI-H1838 cells incubated for 6 days by Alamar blue reagent based fluorescence plate reader analysis; type: functional; conditions: NCI-H1838, 144 h
[27] = system: MDA-MB-361; test: Antiproliferative activity against human MDA-MB-361 cells assessed as inhibition of cell proliferation incubated for 3 days by CellTiter-Glo Luminescent Cell Viability Assay; type: functional, cell-based; conditions: MDA-MB-361, 72 h; procedure, shortened: as §2
[28] = Inhibition of YFP/YFP variant coding sequence fused p53/Pin1 (unknown origin) expressed in HEK293 cells incubated for 8 to 24 hrs by fluorescence based analysis; type: cell-based, Homo sapiens

T1 sequence (P09769 whole entry): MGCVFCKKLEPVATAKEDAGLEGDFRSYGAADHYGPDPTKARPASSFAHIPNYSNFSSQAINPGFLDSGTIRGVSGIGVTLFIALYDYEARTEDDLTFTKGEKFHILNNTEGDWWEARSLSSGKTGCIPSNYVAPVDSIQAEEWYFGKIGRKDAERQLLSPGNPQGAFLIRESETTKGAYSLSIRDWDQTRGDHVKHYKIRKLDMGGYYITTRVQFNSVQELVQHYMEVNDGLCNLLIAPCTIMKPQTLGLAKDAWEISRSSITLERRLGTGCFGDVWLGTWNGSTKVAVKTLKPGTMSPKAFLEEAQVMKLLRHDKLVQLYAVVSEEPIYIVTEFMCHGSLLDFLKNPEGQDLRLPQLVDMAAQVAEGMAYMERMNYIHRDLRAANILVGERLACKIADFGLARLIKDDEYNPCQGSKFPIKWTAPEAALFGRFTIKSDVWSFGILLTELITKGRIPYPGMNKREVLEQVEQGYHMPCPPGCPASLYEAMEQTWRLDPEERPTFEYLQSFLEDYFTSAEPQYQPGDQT
AMP-activated protein kinase (AMPK) alpha-1/beta-1/gamma-1, sequence (P54619 whole entry): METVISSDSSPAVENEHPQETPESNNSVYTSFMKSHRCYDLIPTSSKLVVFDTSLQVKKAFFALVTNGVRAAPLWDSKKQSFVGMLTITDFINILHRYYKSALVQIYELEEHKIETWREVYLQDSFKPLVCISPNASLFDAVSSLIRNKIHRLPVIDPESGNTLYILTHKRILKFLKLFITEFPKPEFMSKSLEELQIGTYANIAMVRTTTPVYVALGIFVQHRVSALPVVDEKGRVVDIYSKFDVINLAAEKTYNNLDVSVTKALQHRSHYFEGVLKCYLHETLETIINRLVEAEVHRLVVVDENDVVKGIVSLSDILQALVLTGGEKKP
AMP-activated protein kinase (AMPK) alpha-1/beta-1/gamma-1, sequence (Q9Y478 whole entry): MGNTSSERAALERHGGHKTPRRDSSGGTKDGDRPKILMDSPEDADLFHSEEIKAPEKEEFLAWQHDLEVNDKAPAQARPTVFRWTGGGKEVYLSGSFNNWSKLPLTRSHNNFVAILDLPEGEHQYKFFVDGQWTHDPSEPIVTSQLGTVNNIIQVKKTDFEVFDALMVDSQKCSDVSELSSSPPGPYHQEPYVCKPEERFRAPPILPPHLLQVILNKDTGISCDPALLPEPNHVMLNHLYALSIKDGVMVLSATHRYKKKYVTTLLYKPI
AMP-activated protein kinase (AMPK) alpha-1/beta-1/gamma-1, sequence (Q13131 whole entry): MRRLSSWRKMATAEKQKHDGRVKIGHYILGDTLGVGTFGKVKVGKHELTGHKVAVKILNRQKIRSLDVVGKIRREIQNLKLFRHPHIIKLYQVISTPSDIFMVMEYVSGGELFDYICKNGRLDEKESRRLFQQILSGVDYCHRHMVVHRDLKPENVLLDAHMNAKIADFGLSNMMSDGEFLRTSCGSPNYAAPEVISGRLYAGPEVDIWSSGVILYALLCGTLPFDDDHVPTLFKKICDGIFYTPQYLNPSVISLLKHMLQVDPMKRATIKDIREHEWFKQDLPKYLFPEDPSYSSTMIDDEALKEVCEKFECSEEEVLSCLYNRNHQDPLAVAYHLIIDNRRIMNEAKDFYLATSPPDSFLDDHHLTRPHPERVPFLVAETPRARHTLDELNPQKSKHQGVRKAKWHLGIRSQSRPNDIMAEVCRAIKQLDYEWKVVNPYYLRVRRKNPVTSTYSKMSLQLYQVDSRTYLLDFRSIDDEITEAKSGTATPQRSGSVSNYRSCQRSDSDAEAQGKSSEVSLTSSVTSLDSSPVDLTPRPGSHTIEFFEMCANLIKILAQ
cGMP-dependent protein kinase 1 (Homo sapiens), sequence (Q13976 whole entry): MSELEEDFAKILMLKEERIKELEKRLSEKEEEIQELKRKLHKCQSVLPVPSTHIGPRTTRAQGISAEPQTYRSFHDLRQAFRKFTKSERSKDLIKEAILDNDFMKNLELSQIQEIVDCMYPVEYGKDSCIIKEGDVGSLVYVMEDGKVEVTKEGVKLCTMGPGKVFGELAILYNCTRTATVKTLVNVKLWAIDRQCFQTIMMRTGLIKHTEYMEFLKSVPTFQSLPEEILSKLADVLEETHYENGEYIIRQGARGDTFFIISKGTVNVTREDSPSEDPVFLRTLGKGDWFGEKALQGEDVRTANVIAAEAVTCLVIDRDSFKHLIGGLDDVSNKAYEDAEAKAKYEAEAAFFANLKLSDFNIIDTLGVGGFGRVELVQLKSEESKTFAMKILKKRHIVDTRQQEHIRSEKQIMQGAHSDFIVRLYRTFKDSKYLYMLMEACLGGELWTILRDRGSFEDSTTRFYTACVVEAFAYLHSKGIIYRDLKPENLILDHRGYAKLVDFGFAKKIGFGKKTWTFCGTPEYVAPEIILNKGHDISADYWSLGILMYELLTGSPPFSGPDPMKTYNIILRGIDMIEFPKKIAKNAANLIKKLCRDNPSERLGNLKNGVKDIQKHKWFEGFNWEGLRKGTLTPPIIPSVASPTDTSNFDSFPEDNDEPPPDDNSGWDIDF
Protein kinase C beta type, sequence (P05771 2-671 limits assumed): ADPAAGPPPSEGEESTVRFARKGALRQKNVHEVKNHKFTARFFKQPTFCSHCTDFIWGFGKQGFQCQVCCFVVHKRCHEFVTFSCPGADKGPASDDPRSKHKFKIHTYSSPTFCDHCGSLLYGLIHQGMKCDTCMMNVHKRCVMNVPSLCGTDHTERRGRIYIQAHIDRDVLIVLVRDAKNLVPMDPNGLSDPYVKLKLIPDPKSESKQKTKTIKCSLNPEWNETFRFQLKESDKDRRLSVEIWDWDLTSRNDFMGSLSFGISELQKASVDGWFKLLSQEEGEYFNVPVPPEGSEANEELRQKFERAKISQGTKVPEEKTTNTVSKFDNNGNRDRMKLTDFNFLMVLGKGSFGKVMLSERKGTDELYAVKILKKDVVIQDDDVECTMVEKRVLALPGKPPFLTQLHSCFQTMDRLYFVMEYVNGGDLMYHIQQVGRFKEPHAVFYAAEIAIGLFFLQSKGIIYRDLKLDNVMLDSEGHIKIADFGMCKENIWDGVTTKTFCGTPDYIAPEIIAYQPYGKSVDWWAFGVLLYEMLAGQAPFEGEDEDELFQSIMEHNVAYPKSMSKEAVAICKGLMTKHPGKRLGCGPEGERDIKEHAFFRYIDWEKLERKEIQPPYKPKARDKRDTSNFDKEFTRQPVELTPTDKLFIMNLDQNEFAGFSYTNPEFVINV
Serine/threonine-protein kinase PAK 6, sequence (Q9NQU5 whole entry, the tested form may be a part): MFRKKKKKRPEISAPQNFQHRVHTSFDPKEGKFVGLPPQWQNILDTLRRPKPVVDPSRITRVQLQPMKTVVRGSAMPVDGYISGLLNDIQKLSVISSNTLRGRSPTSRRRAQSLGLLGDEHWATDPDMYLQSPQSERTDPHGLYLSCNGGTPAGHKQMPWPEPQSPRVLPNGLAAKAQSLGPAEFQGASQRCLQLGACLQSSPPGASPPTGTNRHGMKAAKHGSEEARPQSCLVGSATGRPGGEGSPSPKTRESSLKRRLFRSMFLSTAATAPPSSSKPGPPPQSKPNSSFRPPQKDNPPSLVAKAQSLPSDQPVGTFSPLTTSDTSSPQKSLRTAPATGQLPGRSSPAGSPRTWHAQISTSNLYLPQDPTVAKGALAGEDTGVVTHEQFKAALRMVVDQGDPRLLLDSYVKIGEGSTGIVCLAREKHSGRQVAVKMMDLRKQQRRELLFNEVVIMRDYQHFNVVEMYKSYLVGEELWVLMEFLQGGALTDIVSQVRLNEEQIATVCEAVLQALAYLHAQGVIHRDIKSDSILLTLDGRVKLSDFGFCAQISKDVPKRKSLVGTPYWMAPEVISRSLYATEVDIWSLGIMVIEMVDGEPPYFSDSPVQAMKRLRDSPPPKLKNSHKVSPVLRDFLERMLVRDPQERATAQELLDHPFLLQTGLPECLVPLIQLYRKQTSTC

## Cc1nc(Nc2n[nH]c3c2CN(C(=O)N[C@H](CN(C)C)c2ccccc2)C3(C)C)c2sccc2n1 [PF-03758309]
[1]
  IC50: 9.2 nM
[2]
  IC50: 7.62 nM
[3]
  IC50: 0.23 nM
[4]
  concentration at 216 h: 1.7 ng/mL
[5]
  IC50: 4.4 nM
[6]
  Ki: 15 nM
[7]
  IC50: 22 nM
[8]
  inhibition in vivo at 1.1 mg/kg: 104%
[9]
  inhibition in vivo at 7.5 mg/kg: 64%
[10]
  IC50: 89 nM
[11]
  IC50: 23.4 nM
[12]
  IC50: 32 nM
[13]
  Activity: 12.43%
[14]
  IC50: 9.2 nM
[15]
  inhibition in vivo at 25 mg/kg: 43.1%
[16]
  inhibition: 71%
[17]
  IC50: 347 nM
[18]
  Ki: 17.1 nM
[19]
  IC50: 0.6 nM
[20]
  IC50: 0.79 nM
[21]
  inhibition: 97%
[22]
  IC50: 27.4 nM
[23]
  Activity: Active
[24]
  IC50: 1 nM
[25]
  IC50: 15 nM
[26]
  IC50: 9.59 nM
[27]
  IC50: 6.9 nM
[28]
  IC50: 5.7 nM
